{
  "source": "ChEMBL document CHEMBL4414577",
  "about": "“Discovery of Pyrrolo[2,3-b]pyridine (1,7-Dideazapurine) Nucleoside Analogues as Anti-Trypanosoma cruzi Agents” (J Med Chem, 2019)",
  "key": {"[1]": {"assay": "Drug metabolism in mouse liver microsomes assessed as UGT-mediated metabolism by measuring compound remaining at 5 uM measured immediately in presence of UDPGA by UPLC-MS analysis", "assay_type": "ADME", "settings": "read-out: Stability", "how_it_was_run": "(§1)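 Compound incubated with male mouse, rat, dog or pooled human S9 fractions, with NADPH (phase I) or […], sampled at 0, 15, 30 and 60 min. Read-out is percent parent remaining. Two independent experiments of two biological replicates; diclofenac and fluconazole used as assay controls.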"}, "[2]": {"assay": "Drug metabolism in rat liver microsomes assessed as CYP450-mediated metabolism by measuring parent compound remaining at 5 uM measured immediately in presence of NADPH by UPLC-MS analysis", "assay_type": "ADME", "settings": "read-out: Stability", "how_it_was_run": "as §1"}, "[3]": {"assay": "Cytotoxicity against human MRC5 SV2 cells assessed as reduction in cell viability incubated for 3 days by resazurin dye based assay", "settings": "MRC-5 SV2, 72 h"}, "[4]": {"target": "T1, UDP-glucuronosyltransferases (UGTs) (Homo sapiens, UniProt O60656+O75310+O75795+P06133+P0DTE4+P0DTE5+P16662+P19224+P22309+P22310+P35503+P35504+P36537+P54855+Q6UWM9+Q9BY64+Q9HAW7+Q9HAW8+Q9HAW9)", "assay": "Drug metabolism in human liver S9 fraction assessed as UGT-mediated metabolism by measuring compound remaining at 5 uM incubated for 30 mins in presence of UDPGA by UPLC-MS analysis", "assay_type": "ADME, subcellular", "settings": "read-out: Stability", "how_it_was_run": "as §1"}, "[5]": {"target": "T1, UDP-glucuronosyltransferases (UGTs)", "assay": "Drug metabolism in human liver S9 fraction assessed as UGT-mediated metabolism by measuring compound remaining at 5 uM measured immediately in presence of UDPGA by UPLC-MS analysis", "assay_type": "ADME, subcellular", "settings": "read-out: Stability", "how_it_was_run": "as §1"}, "[6]": {"assay": "Drug metabolism in dog liver microsomes assessed as CYP450-mediated metabolism by measuring parent compound remaining at 5 uM incubated for 30 mins in presence of NADPH by UPLC-MS analysis", "assay_type": "ADME, Canis lupus familiaris", "settings": "read-out: Stability", "how_it_was_run": "as §1"}, "[7]": {"assay": "Cytotoxicity against Swiss mouse primary cardiac cells assessed as reduction in cell viability incubated for 24 hrs by PrestoBlue dye based colorimetry"}, "[8]": {"assay": "Drug metabolism in dog liver microsomes assessed as CYP450-mediated metabolism by measuring parent compound remaining at 5 uM incubated for 15 mins in presence of NADPH by UPLC-MS analysis", "assay_type": "ADME, Canis lupus familiaris", "settings": "read-out: Stability", "how_it_was_run": "as §1"}, "[9]": {"assay": "Drug metabolism in dog liver microsomes assessed as CYP450-mediated metabolism by measuring parent compound remaining at 5 uM incubated for 60 mins in presence of NADPH by UPLC-MS analysis", "assay_type": "ADME, Canis lupus familiaris", "settings": "read-out: Stability", "how_it_was_run": "as §1"}, "[10]": {"assay": "Drug metabolism in rat liver microsomes assessed as UGT-mediated metabolism by measuring compound remaining at 5 uM incubated for 15 mins in presence of UDPGA by UPLC-MS analysis", "assay_type": "ADME", "settings": "read-out: Stability", "how_it_was_run": "as §1"}, "Trypanosoma cruzi [11]": {"system": "Trypanosoma cruzi", "assay": "In vivo antitrypanosomal activity against Trypanosoma cruzi Y trypomastigotes infected in Swiss mouse assessed as reduction in parasitemia at 25 mg/kg, po administered twice daily via gavage for 5 days starting from 5 days post-infection in presence of cyclophosphamide by light microscopic method", "assay_type": "functional, organism-based", "how_it_was_run": "(§2)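 Infected mice were dosed orally at 25 mg/kg b.i.d. from 5 dpi, either for 5 days or for 15 days (3 × 5 days, 2 days apart). Mice with negative parasitemia up to 30 days post-treatment then received cyclophosphamide i.p. at 50 mg/kg/day. This was given in three cycles of 4 days, each followed by 3 drug-free days. Tail-vein blood parasitemia was then read by light microscopy.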"}, "Trypanosoma cruzi [12]": {"system": "Trypanosoma cruzi", "assay": "Antitrypanosomal activity against Trypanosoma cruzi Y amastigotes infected in Swiss mouse primary cardiac cells replenished for every 48 hrs for 168 hrs by geimsa staining based assay", "assay_type": "functional, organism-based", "how_it_was_run": "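Primary mouse cardiac cells infected 24 h at 37 °C with Y-strain bloodstream trypomastigotes (parasite:host 10:1), washed, then exposed 168 h at 37 °C to serial dilutions, medium with compound renewed every 48 h. Giemsa stained; infected cells and parasites per infected cell scored in 200 host cells. EC50 from inhibition of infection index; two independent determinations.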"}, "Trypanosoma cruzi [13]": {"system": "Trypanosoma cruzi", "assay": "In vivo antitrypanosomal activity against Trypanosoma cruzi Y trypomastigotes infected in Swiss mouse assessed as reduction in parasitemia at 25 mg/kg, po administered twice daily for 5 days with 2 days interval for 3 cycles and measured up to 30 days post-infection by light microscopy", "assay_type": "functional, organism-based", "how_it_was_run": "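Male Swiss Webster mice infected i.p. with 10⁴ Y-strain bloodstream trypomastigotes; six per group. Oral gavage from 5 dpi for 15 days (three 5-day rounds, 2 days off): test compound 25 mg/kg b.i.d., benznidazole 100 mg/kg s.i.d. Parasites counted in 5 μL tail blood to 30 dpi; mortality followed to 53 dpi.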"}, "[14]": {"assay": "Drug metabolism in mouse liver microsomes assessed as UGT-mediated metabolism by measuring compound remaining at 5 uM incubated for 30 mins in presence of UDPGA by UPLC-MS analysis", "assay_type": "ADME", "settings": "read-out: Stability", "how_it_was_run": "as §1"}, "[15]": {"assay": "Drug metabolism in rat liver microsomes assessed as CYP450-mediated metabolism by measuring parent compound remaining at 5 uM incubated for 60 mins in presence of NADPH by UPLC-MS analysis", "assay_type": "ADME", "settings": "read-out: Stability", "how_it_was_run": "as §1"}, "Trypanosoma cruzi [16]": {"system": "Trypanosoma cruzi", "assay": "Antitrypanosomal activity against Trypanosoma cruzi Y amastigotes infected in Swiss mouse primary cardiac cells incubated for 168 hrs with media replenishment for every 48 hrs followed by compound washout and measured after 168 hrs by light microscopic method", "assay_type": "functional, organism-based", "how_it_was_run": "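Cardiac cells plated 24 h, then infected 24 h at 37 °C with Y-strain bloodstream trypomastigotes (parasite:host 10:1) and washed. Serial dilutions (up to 5 µM) for 168 h at 37 °C, drug medium renewed every 48 h. PBS rinse, 168 h drug-free. Giemsa-stained; infected cells and parasites per cell scored in 200 cells. EC50 from infection-index inhibition; two experiments, duplicate.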"}, "[17]": {"assay": "Drug metabolism in rat liver microsomes assessed as UGT-mediated metabolism by measuring compound remaining at 5 uM incubated for 30 mins in presence of UDPGA by UPLC-MS analysis", "assay_type": "ADME", "settings": "read-out: Stability", "how_it_was_run": "as §1"}, "Cytochrome P450": {"target": "Cytochrome P450 (Homo sapiens, UniProt P04798+P05177+P05181+P08684+P10632+P10635+P11509+P11712+P13584+P20813+P20815+P20853+P24462+P24903+P33260+P33261+P51589+P78329+P98187+Q02928+Q08477+Q16678+Q16696+Q5TCH4+Q6VVX0+Q7Z449+Q8TAV3+Q96SQ9+Q9HB55)", "assay": "Drug metabolism in human liver S9 fraction assessed as CYP450-mediated metabolism by measuring parent compound remaining at 5 uM incubated for 15 mins in presence of NADPH by UPLC-MS analysis", "assay_type": "ADME, subcellular", "settings": "read-out: Stability", "how_it_was_run": "as §1"}, "[18]": {"assay": "Drug metabolism in rat liver microsomes assessed as CYP450-mediated metabolism by measuring parent compound remaining at 5 uM incubated for 30 mins in presence of NADPH by UPLC-MS analysis", "assay_type": "ADME", "settings": "read-out: Stability", "how_it_was_run": "as §1"}, "Trypanosoma cruzi [19]": {"system": "Trypanosoma cruzi", "assay": "In vivo antitrypanosomal activity against Trypanosoma cruzi Y trypomastigotes infected in Swiss mouse assessed as reduction in parasitemia at 25 mg/kg, po administered twice daily for 5 days with 2 days interval for 3 cycles in presence of cyclophosphamide by light microscopy", "assay_type": "functional, organism-based", "how_it_was_run": "as §2"}, "[20]": {"assay": "Drug metabolism in mouse liver microsomes assessed as CYP450-mediated metabolism by measuring parent compound remaining at 5 uM incubated for 15 mins in presence of NADPH by UPLC-MS analysis", "assay_type": "ADME", "settings": "read-out: Stability", "how_it_was_run": "as §1"}, "[21]": {"assay": "Drug metabolism in dog liver microsomes assessed as CYP450-mediated metabolism by measuring parent compound remaining at 5 uM measured immediately in presence of NADPH by UPLC-MS analysis", "assay_type": "ADME, Canis lupus familiaris", "settings": "read-out: Stability", "how_it_was_run": "as §1"}},
  "note": "pEC50: −log10 of the molar value. Activity calls are given as the source filed them. No cut-off for these calls is given here.",
  "data": [
    {"smiles": "Nc1ccnc2c1c(I)cn2[C@@H]1O[C@H](CO)[C@@H](O)[C@H]1O", "values": [
      {"measurement": "remaining at 0 min, 5 µM", "setting": "[1]", "result": 100, "unit": "%"},
      {"measurement": "remaining at 0 min, 5 µM", "setting": "[2]", "result": 100, "unit": "%"},
      {"measurement": "pEC50", "setting": "[3]", "result": "< 4.19"},
      {"measurement": "remaining at 0.5 h, 5 µM", "setting": "[4]", "result": 99, "unit": "%"},
      {"measurement": "remaining at 0 min, 5 µM", "setting": "[5]", "result": 100, "unit": "%"},
      {"measurement": "remaining at 0.5 h, 5 µM", "setting": "[6]", "result": 96, "unit": "%"},
      {"measurement": "pEC50", "setting": "[7]", "result": "< 3.40"},
      {"measurement": "remaining at 0.25 h, 5 µM", "setting": "[8]", "result": 97, "unit": "%"},
      {"measurement": "remaining at 1 h, 5 µM", "setting": "[9]", "result": 92, "unit": "%"},
      {"measurement": "remaining at 0.25 h, 5 µM", "setting": "[10]", "result": 97, "unit": "%"},
      {"measurement": "Activity", "setting": "Trypanosoma cruzi [11]", "result": "inactive"},
      {"measurement": "pEC50", "setting": "Trypanosoma cruzi [12]", "result": 7.05},
      {"measurement": "Activity", "setting": "Trypanosoma cruzi [13]", "result": "Active"},
      {"measurement": "remaining at 0.5 h, 5 µM", "setting": "[14]", "result": 103, "unit": "%"},
      {"measurement": "remaining at 1 h, 5 µM", "setting": "[15]", "result": 85, "unit": "%"},
      {"measurement": "pEC50", "setting": "Trypanosoma cruzi [16]", "result": "< 5.30"},
      {"measurement": "remaining at 0.5 h, 5 µM", "setting": "[17]", "result": 94, "unit": "%"},
      {"measurement": "remaining at 0.25 h, 5 µM", "setting": "Cytochrome P450", "result": 99, "unit": "%"},
      {"measurement": "remaining at 0.5 h, 5 µM", "setting": "[18]", "result": 87, "unit": "%"},
      {"measurement": "Activity", "setting": "Trypanosoma cruzi [19]", "result": "inactive"},
      {"measurement": "remaining at 0.25 h, 5 µM", "setting": "[20]", "result": 96, "unit": "%"},
      {"measurement": "remaining at 0 min, 5 µM", "setting": "[21]", "result": 100, "unit": "%"}
    ]}
  ]
}
